Measurements taken from ChEMBL document CHEMBL1157095, “Antimalarial versus cytotoxic properties of dual drugs derived from 4-aminoquinolines and Mannich bases: interaction with DNA” (J Med Chem, 2010).
Active and inactive are the calls of the source. The rule behind the calls is not given here.

Experiments:
[1] = system: Plasmodium falciparum; assay: Antiplasmodial activity against chloroquine-susceptible Plasmodium falciparum 3D7 infected in human erythrocytes assessed as inhibition of [3H]hypoxanthine uptake after 48 hrs; type: functional, organism-based
How it was run: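 Culture in RPMI 1640 with 10% human serum, 25 mM HEPES, 25 mM NaHCO3, A-positive blood, 10% O2/5% CO2/85% N2, 37 C. Isotopic microtest: 0.5% parasitemia, 1.5% hematocrit, 1 μCi tritiated hypoxanthine at time zero, 48 h; freeze-thaw lysis, filter harvest, scintillation count. IC50 = 50% uptake versus drug-free control, nonlinear regression of log dose-response curves.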

[2] = system: Plasmodium falciparum; assay: Antiplasmodial activity against chloroquine-susceptible Plasmodium falciparum D6 infected in human erythrocytes assessed as inhibition of [3H]hypoxanthine uptake after 48 hrs; type: functional, organism-based
How it was run: (§1)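 Strains were cultured in A-positive human blood in RPMI 1640 with 10% human serum, 25 mM HEPES and 25 mM NaHCO3, under 10% O2/5% CO2/85% N2 at 37 °C. Microtests used 0.5% parasitemia and 1.5% hematocrit. Tritiated hypoxanthine (1 μCi/well) was added at time zero, then 48 h incubation, freeze-thaw, harvest and scintillation counting. IC50 was taken by nonlinear regression against drug-free controls.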

[3] = system: Plasmodium falciparum; assay: Antiplasmodial activity against chloroquine-susceptible Plasmodium falciparum 8425 infected in human erythrocytes assessed as inhibition of [3H]hypoxanthine uptake after 48 hrs; type: functional, organism-based; how it was run: as §1
[4] = system: Plasmodium falciparum; assay: Antiplasmodial activity against chloroquine-susceptible Plasmodium falciparum Voll infected in human erythrocytes assessed as inhibition of [3H]hypoxanthine uptake after 48 hrs; type: functional, organism-based; how it was run: as §1
[5] = system: Plasmodium falciparum; assay: Antiplasmodial activity against chloroquine-susceptible Plasmodium falciparum L1 infected in human erythrocytes assessed as inhibition of [3H]hypoxanthine uptake after 48 hrs; type: functional, organism-based; how it was run: as §1
[6] = system: Plasmodium falciparum; assay: Antiplasmodial activity against chloroquine-susceptible Plasmodium falciparum PA infected in human erythrocytes assessed as inhibition of [3H]hypoxanthine uptake after 48 hrs; type: functional, organism-based; how it was run: as §1
[7] = system: Plasmodium falciparum; assay: Antiplasmodial activity against chloroquine-susceptible Plasmodium falciparum Bres infected in human erythrocytes assessed as inhibition of [3H]hypoxanthine uptake after 48 hrs; type: functional, organism-based; how it was run: as §1
[8] = system: Plasmodium falciparum; assay: Antiplasmodial activity against chloroquine-susceptible Plasmodium falciparum FCR3 infected in human erythrocytes assessed as inhibition of [3H]hypoxanthine uptake after 48 hrs; type: functional, organism-based; how it was run: as §1
[9] = system: Plasmodium falciparum; assay: Antiplasmodial activity against chloroquine-susceptible Plasmodium falciparum W2 infected in human erythrocytes assessed as inhibition of [3H]hypoxanthine uptake after 48 hrs; type: functional, organism-based; how it was run: as §1
[10] = system: Plasmodium falciparum; assay: Antiplasmodial activity against chloroquine-susceptible Plasmodium falciparum K2 infected in human erythrocytes assessed as inhibition of [3H]hypoxanthine uptake after 48 hrs; type: functional, organism-based; how it was run: as §1
[11] = system: Plasmodium falciparum; assay: Antiplasmodial activity against chloroquine-susceptible Plasmodium falciparum K14 infected in human erythrocytes assessed as inhibition of [3H]hypoxanthine uptake after 48 hrs; type: functional, organism-based; how it was run: as §1
[12] = system: Plasmodium falciparum; assay: Antiplasmodial activity against chloroquine-susceptible Plasmodium falciparum FCM29 infected in human erythrocytes assessed as inhibition of [3H]hypoxanthine uptake after 48 hrs; type: functional, organism-based; how it was run: as §1
[13] = system: Plasmodium falciparum; assay: Antiplasmodial activity against chloroquine-susceptible Plasmodium falciparum NF54 infected in human erythrocytes assessed as inhibition of [3H]hypoxanthine uptake after 48 hrs; type: functional, organism-based
How it was run: (§2)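 Asynchronous ring-stage cultures in human A Rh+ erythrocytes (RPMI 1640, HEPES, NaHCO3, hypoxanthine, 0.5% Albumax II, 5% CO2, 37 C), 1% parasitemia; top final drug concentration 30 μM. After 24 h, [3H]-hypoxanthine (0.2 μCi/well) added, further 48 h incubation; plates freeze-thawed, harvested, uptake counted; IC50 calculated.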

[14] = system: Plasmodium falciparum; assay: Antiplasmodial activity against chloroquine, pyrimethamine, cycloguanil-resistant Plasmodium falciparum K1 infected in human erythrocytes assessed as inhibition of [3H]hypoxanthine uptake after 48 hrs; type: functional, organism-based; how it was run: as §2
[15] = system: Plasmodium falciparum; assay: Antiplasmodial activity against chloroquine-resistant Plasmodium falciparum Dd2 infected in human erythrocytes assessed as inhibition of [3H]hypoxanthine uptake after 48 hrs; type: functional, organism-based
How it was run: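 Ring-stage infected erythrocytes (0.5% parasitemia, 2.5% hematocrit) exposed to compounds 48 h, then radioactive hypoxanthine 24 h; radioactivity in precipitable material taken as proliferation index for IC50.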

[16] = system: MRC5; assay: Cytotoxicity against human MRC5 after 3 days; type: cell-based; conditions: MRC5, 72 h
How it was run: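 MRC-5SV2 cells were grown in Earle's MEM with 5% FCSi and plated at about 10^4 cells/well. After 3 days of incubation, viability was read fluorimetrically with resazurin (ex 550/em 590 nm). Growth reduction was expressed relative to untreated control wells, and CC50 was derived.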

[17] = system: Mus musculus; assay: Toxicity in Plasmodium berghei ANKA-infected CD1 mice (Mus musculus) assessed as mortality at 30 mg/kg, intraperitoneally; type: organism-based; set-up: dose 30 mg/kg, route intraperitoneal; conditions: in vivo, ip
How it was run: (§3)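 Peters 4-day suppressive test, P. berghei ANKA: 18-20 g mice infected iv with 2 × 10^6 parasitized red cells day 0; compounds freshly made in 10% DMSO in sterile PBS, given ip from 2 h postinfection and on days 1-3; daily dose 30 mg/kg or 50 mg/kg; deaths recorded.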

[18] = system: Mus musculus; assay: Toxicity in ip dosed Swiss mouse assessed as mortality at 30 mg/kg, ip; type: organism-based; set-up: dose 30 mg/kg, route intraperitoneal; conditions: in vivo; how it was run: as §3
[19] = system: Plasmodium berghei; assay: Antiplasmodial activity against Plasmodium berghei ANKA infected in Swiss mice (Mus musculus) assessed as reduction of parasitaemia at 30 mg/kg, intraperitoneally; type: functional, organism-based; set-up: dose 30 mg/kg
How it was run: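 Swiss mice (18-20 g) infected intravenously on day 0 with 2 × 10^6 P. berghei ANKA parasitized red cells. Compound was freshly prepared in 10% DMSO in sterile PBS and given ip, first 2 h postinfection, then on days +1-3 (4-day suppressive test). On day +4, parasitemia was counted microscopically on Giemsa-stained tail-blood films.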

[20] = system: NCH89; assay: Antiproliferative activity against human carmustine-resistant NCH-89 cells assessed as BrdU incorporation after 48 hrs; type: functional, cell-based; conditions: NCH89, 48 h
How it was run: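 NCH89 glioblastoma cells were seeded at 7 × 10^3 cells/well in replicate wells for 24 h. Compound was then added at 0.1-100 μM. After 48 h, BrdU was added at 100 μM final, and incorporation was detected with a BrdU labeling/detection kit.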

[21] = molecular target: Nucleic Acid; assay: Binding affinity to pUC18 DNA at pH 7.5 by UV-Vis spectrophotometry analysis; type: nucleic-acid assay
How it was run: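 A 10 μM drug solution was titrated at room temperature with linearized pUC18 DNA (50% AT), 0.1-50 μM base pairs final. Buffer was TE (10 mM Tris-HCl, 0.1 mM EDTA) with 5 mM NaCl, ionic strength 12 mM. UV-Vis absorption spectra were recorded at 220-380 nm. Kd = DNA concentration at which half the drug is bound.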

[22] = molecular target: Nucleic Acid; assay: Binding affinity to pUC18 DNA at pH 7.5 by spectrofluorimetry analysis; type: nucleic-acid assay
How it was run: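 A 1-10 μM drug solution was titrated at room temperature with linearized pUC18 DNA (50% AT), 0.1-50 μM base pairs final, in TE buffer with 5 mM NaCl (ionic strength 12 mM). Fluorescence used excitation at 320 nm and emission at 340-500 nm, corrected for buffer and instrument response. Kd = DNA concentration giving half-bound drug.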

[23] = system: Nucleic Acid; assay: Binding affinity to pUC18 DNA containing 50% AT assessed as maximum melting temperature at 1 uM by spectrophotometry analysis; type: nucleic-acid assay
How it was run: (§4)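 Drug at 1 μM was mixed with DNA at 15 μM base pairs (15:1 bp:drug) in TE with 5 mM NaCl. Absorbance at 260 nm was recorded from 30-97 °C at 0.5 °C/min, with readings every 0.5 °C. Curves were normalized, smoothed and differentiated. Tmmax = derivative peak maximum; Tmint = middle of the integrated area; Tm1/2 = middle of the peak at half height.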

[24] = system: Nucleic Acid; assay: Binding affinity to pUC18 DNA containing 50% AT assessed as middle of the peak at half height melting temperature at 1 uM by spectrophotometry analysis; type: nucleic-acid assay; how it was run: as §4
[25] = system: Nucleic Acid; assay: Binding affinity to pUC18 DNA containing 50% AT assessed as middle of the integrated surface melting temperature at 1 uM by spectrophotometry analysis; type: nucleic-acid assay; how it was run: as §4
[26] = system: Nucleic Acid; assay: Binding affinity to polydAdT DNA containing 100% AT assessed as maximum melting temperature at 1 uM by spectrophotometry analysis; type: nucleic-acid assay; how it was run: as §4
[27] = system: Nucleic Acid; assay: Binding affinity to polydAdT DNA containing 100% AT assessed as middle of the peak at half height melting temperature at 1 uM by spectrophotometry analysis; type: nucleic-acid assay; how it was run: as §4
[28] = system: Nucleic Acid; assay: Binding affinity to polydAdT DNA containing 100% AT assessed as middle of the integrated surface melting temperature at 1 uM by spectrophotometry analysis; type: nucleic-acid assay; how it was run: as §4

| SMILES | IC50 [1] | IC90 [1] | IC50 [2] | IC90 [2] | IC50 [3] | IC90 [3] | IC50 [4] | IC90 [4] | IC50 [5] | IC90 [5] | IC50 [6] | IC90 [6] | IC50 [7] | IC90 [7] | IC50 [8] | IC90 [8] | IC50 [9] | IC90 [9] | IC50 [10] | IC90 [10] | other results |
| --- | --- | --- | --- | --- | --- | --- | --- | --- | --- | --- | --- | --- | --- | --- | --- | --- | --- | --- | --- | --- | --- |
| C=C[C@H]1CN2CC[C@H]1C[C@H]2[C@H](O)c1ccnc2ccc(OC)cc12 [QUININE] | 104 nM | 597 nM | 61.8 nM | 464 nM | 130 nM | 390 nM | 422 nM | 843 nM | 531 nM | 995 nM | 627 nM | 1110 nM | 689 nM | 614 nM | 665 nM | 1110 nM | 684 nM | 1250 nM | 619 nM | 1510 nM | IC50 [11]: 496 nM; IC90 [11]: 1640 nM; IC90 [12]: 1200 nM |
| CN(C)CCC(NCCNc1ccnc2cc(Cl)ccc12)c1ccccc1 (centres undefined) | 8.1 nM | 14.4 nM | 12.2 nM | 16.7 nM | 8.8 nM | 16.9 nM | 65.2 nM | 144 nM | 61.7 nM | 177 nM | 161 nM | 318 nM | 158 nM | 310 nM | 64.4 nM | 196 nM | 99.8 nM | 260 nM | 87.1 nM | 247 nM | IC50 [13]: 7.1 nM; IC50 [14]: 61.9 nM; IC50 [15]: 25.6 nM; IC50 [11]: 129 nM; IC90 [11]: 267 nM; IC50 [12]: 244 nM; IC90 [12]: 376 nM; IC50 [16]: 27000 nM; Activity [17]: Toxic; Activity [18]: Toxic; Activity [19]: Active; IC50 [20]: 7300 nM; Kd [21]: 7000 nM; Kd [22]: 8000 nM; Tm [23]: 74.4 °C; Tm [24]: 76.5 °C; Tm [25]: 75.5 °C; Tm [26]: 46.8 °C; Tm [27]: 47.4 °C; Tm [28]: 47.1 °C |
| CCNCc1cc(Nc2ccnc3cc(Cl)ccc23)ccc1O [DESETHYL AMODIAQUINE] | 19.5 nM | 31.4 nM | 17.5 nM | 37 nM | 26.4 nM | 41.4 nM | 77.5 nM | 113 nM | 86.1 nM | 125 nM | 72.8 nM | 106 nM | 100 nM | 143 nM | 79.1 nM | 130 nM | 146 nM | 202 nM | 91.2 nM | 144 nM | IC50 [11]: 160 nM; IC90 [11]: 220 nM; IC50 [12]: 318 nM; IC90 [12]: 407 nM |
| CC(C)NCCNc1ccnc2cc(Cl)ccc12 | 35.2 nM | 65.6 nM | 35.6 nM | 67.8 nM | 29 nM | 59.4 nM | 63.7 nM | 135 nM | 63.2 nM | 132 nM | 64 nM | 107 nM | 129 nM | 218 nM | 86.1 nM | 164 nM | 169 nM | 320 nM | 130 nM | 285 nM | IC50 [13]: 8.9 nM; IC50 [14]: 47.4 nM; IC50 [15]: 22.6 nM; IC50 [11]: 171 nM; IC90 [11]: 316 nM; IC50 [12]: 239 nM; IC90 [12]: 369 nM; IC50 [16]: 64000 nM; IC50 [20]: 30400 nM; Kd [21]: 17500 nM; Kd [22]: 8000 nM; Tm [23]: 73 °C; Tm [24]: 74.5 °C; Tm [25]: 73.9 °C; Tm [26]: 46.6 °C; Tm [27]: 46.5 °C; Tm [28]: 46.5 °C |
